This is a sample that favours compounds with a hit; in the whole collection about 2.9% have one here.
Runt-CBFb FRET: blocks binding of human RUNX1 Runt domain to CBFb. Cerulean-Runt/Venus-CBFb FRET ratio 530/480, 1 h. actives 0.46% (n = 220,000). inhibition, % at 20 µM. Q01196+Q13951;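 active = inhibition over about 50% at 20 µM in the single-dose screen, limit read from the data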;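 also: 0% = DMSO wells and 100% = excess unlabeled CBFb competitor control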
Target sequence (Q01196 whole entry, looked up, the tested form may be a part): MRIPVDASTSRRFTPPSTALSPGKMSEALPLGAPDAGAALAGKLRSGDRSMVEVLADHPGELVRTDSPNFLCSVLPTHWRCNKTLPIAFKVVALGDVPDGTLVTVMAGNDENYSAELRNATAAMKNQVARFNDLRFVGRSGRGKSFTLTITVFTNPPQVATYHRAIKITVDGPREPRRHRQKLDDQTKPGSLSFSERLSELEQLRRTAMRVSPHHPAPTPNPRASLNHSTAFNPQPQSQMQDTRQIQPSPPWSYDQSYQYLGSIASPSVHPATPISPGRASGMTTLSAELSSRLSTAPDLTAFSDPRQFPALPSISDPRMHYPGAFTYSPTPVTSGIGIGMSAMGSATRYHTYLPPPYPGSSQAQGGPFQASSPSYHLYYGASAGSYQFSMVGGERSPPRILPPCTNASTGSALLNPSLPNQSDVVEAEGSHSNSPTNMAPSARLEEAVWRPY
Target sequence (Q13951 whole entry, looked up, the tested form may be a part): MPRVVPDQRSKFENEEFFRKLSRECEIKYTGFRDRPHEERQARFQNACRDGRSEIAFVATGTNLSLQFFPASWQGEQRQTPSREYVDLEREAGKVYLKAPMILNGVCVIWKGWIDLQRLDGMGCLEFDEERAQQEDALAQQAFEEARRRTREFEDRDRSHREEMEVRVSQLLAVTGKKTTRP
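Reagent – Venus-CBFb binding partner, 100 nM · Assay system – Cerulean-tagged RUNX1 Runt domain (FRET donor) fusion protein · Input – 100 nM per protein · Incubation – two 1 h room-temperature incubations shielded from light · Measured by – FRET fluorescence · Medium – Tris buffer pH 7.5 with salts and BSA · Benchmarks – unlabeled CBFb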
PfM18AAP inh-1: blocks P. falciparum M18 aspartyl aminopeptidase | recombinant PfM18AAP, H-Glu-NHMec fluorogenic cleavage | inhibition, % at 7.35 µM | actives 1.2% (n = 290,000);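 active = inhibition above the campaign mean inhibition over all tested compounds plus 3 SD, cut at about 28% in these data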;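 also: 0% = plate median of test compound wells and 100% = 2 mM ZnCl2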
Runt-SMMHC FRET: Runt domain-CBFb-SMMHC interaction inhibition; actives 0.74% (n = 220,000); Cerulean-Runt/Venus-CBFb-SMMHC FRET ratio 530/480, 1 h; AID 1434; inhibition, % at 20 µM;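 active = mean inhibition across duplicate retests at 20 µM reaching about 50%, limit read from the data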;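 also: 0% = DMSO wells and 100% = wells with excess untagged CBFb-SMMHC; inhibitors lower the FRET ratio by blocking Runt binding to CBFb-SMMHC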
RanGTP-Imp inh: inhibitors of RanGTP-importin-beta interaction, primary screen, biochemical, FRET, CFP-Ran, YFP-importin-beta, homogeneous; cell-free CFP-Ran/YFP-importin-beta FRET ratio; inhibition, % (concentration not given with the values); actives 1.1% (n = 300,000);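 active = more than half of the replicate wells show a fall in the fluorescence ratio signal beyond about 16%, limit read from the data, passing the limit was not always enough; inconclusive = exactly half of the replicate wells pass the set limit; inactive = fewer than half of replicates pass the limit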;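 also: 0% = DMSO wells and 100% = Ran loaded with GDP instead of GTP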
Hck-Nef inh: inhibitors of human Hck kinase activated by Nef. P08631. Recombinant Hck-YEEI plus Nef, Z-Lyte FRET kinase assay. inhibition, % at 20 µM. actives 0.68% (n = 220,000). AID 463187;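 active = Hck-Nef kinase inhibition above about 50%, limit read from the data; inactive = inhibition below that limit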;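 also: 0% = DMSO with Hck plus Nef and 100% = Hck alone without Nef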
RBBP9 inhibitor: blocks human serine hydrolase RBBP9 | recombinant RBBP9, FP-Rh probe fluorescence polarization | inhibition, % at 7.94 µM | actives 0.2% (n = 220,000) | AID 1515;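 active = inhibition above the campaign mean of all tested compounds plus 3 SD, cut at about 14% in these data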;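 also: plate controls were DMSO wells with RBBP9 for no effect and wells lacking RBBP9 protein for full effect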
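Assay system: recombinant human RBBP9; Reagent: Serine-hydrolase probe FP-Rh, 375 nM pre-mixing; Doses: 7.94 µM single dose, 0.794% DMSO; Incubation: 30 min then 45 min, 25 °C; Detection: fluorescence polarization (mP), excitation 525 nm, emission 598 nm; Evaluation: percent inhibition from mP, scaled between DMSO and no-protein wells.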
PfM18AAP inh-2: confirmation of Plasmodium falciparum M18 aspartyl aminopeptidase inhibitors. inhibition, % at 7.35 µM. AID 2170. shares compounds with PfM18AAP inh-1. actives 28% (n = 2,400). recombinant PfM18AAP, H-Glu-NHMec fluorogenic cleavage;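 active = mean inhibition over replicate wells above the hit cutoff set for the earlier primary screen, cut at about 29% in these data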;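 also: 0% = median of test compound wells and 100% = 2 mM ZnCl2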
CTSL1 counter: counter-screen for PFM18AAP inhibitors: confirmation of human cathepsin L inhibitors. 2,400 tested, under 10 active. purified cathepsin L1, Z-Leu-Arg-MCA fluorescence. inhibition, % at 5.96 µM. AID 2178. shares compounds with PfM18AAP inh-1;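 active = average inhibition across replicates above the hit cutoff set in the earlier primary screen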;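 also: 0% = median of test compound wells and 100% = Z-Phe-Ala-diazomethylketone 1 µM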
* = called active by the depositor; ? = inconclusive; / = no result given.

SMILES	Runt-CBFb FRET	PfM18AAP inh-1	Runt-SMMHC FRET	RanGTP-Imp inh	Hck-Nef inh	RBBP9 inhibitor	PfM18AAP inh-2	CTSL1 counter
Nc1nc(-c2cccnc2)nn1C(=O)c1ccccc1Cl	0.5	-4.1	0.9	2.7	2.4	4.7	/	/
CCc1noc(C)c1C(=O)Nc1nc(-c2ccc(OC)cc2OC)cs1	/	/	/	9.4	/	/	/	/
O=C(COc1ccccc1)N/N=C/c1ccc([N+](=O)[O-])o1	31.5	38.6*	35.3	1.8	-1.1	-4.5	-20.0	7.4
O=C(c1ccc(Cl)cc1Cl)C1(n2cncn2)Oc2ccccc2C1O (stereo unspecified)	-0.1	35.6*	1.1	-1.9	-0.6	-1.2	4.4	-3.9
Cc1ccn2c(C(=O)NNC(=O)Nc3ccc(Cl)cc3)c(C)nc2c1	/	63.9*	/	/	/	/	48.1*	-4.3
O=C(CN1C(=O)C2C3C=CC(C3)C2C1=O)OCC(=O)c1ccc([N+](=O)[O-])cc1 (stereo unspecified)	/	42.2*	/	5.2	/	/	-18.8	-0.4
Cc1nc2c(c(=O)n1Cc1ccccc1Cl)c1nc3ccccc3nc1n2Cc1ccco1	33.4	/	20.5	/	/	/	/	/
Cc1ccc(/C=C/C(=O)Nc2cccnc2)o1	0.1	-13.8	13.7	0.0	9.1	-3.8	/	/
COCCN(CC1CCCN(C2Cc3ccccc3C2)C1)C(=O)CSC (stereo unspecified)	/	4.0	/	?	/	/	/	/
COc1ccc2oc(=O)c(-c3nnc(NCc4ccco4)s3)cc2c1	-122.7	39.6*	43.7	?	22.0	-3.1	-26.8	1.8
COc1cc(-c2nc3ccccn3c2NCC2CCCO2)ccc1O (stereo unspecified)	-3.2	32.1*	4.5	2.8	7.2	-3.7	34.0*	1.2
CCCCn1c(N)c(N(CC(C)C)C(=O)c2ccc(Cl)c(S(=O)(=O)N3CCCC3)c2)c(=O)[nH]c1=O	/	/	/	1.7	/	/	/	/
CCn1c(CSc2ncn[nH]2)nc2cc(C(=O)O)ccc21	-1.0	48.0*	-13.1	4.4	1.4	4.8	8.9	6.4
CCOC(=O)c1c(-c2ccc(C)o2)csc1NC(=O)CSc1ncn[nH]1	31.1	60.5*	14.0	-0.5	-2.3	-2.4	25.5	1.5
O=C(CN1CCN(c2ccc(O)cc2)CC1)Nc1ccc2c(c1)OCCO2	42.7	38.2*	36.3	-0.9	15.0	0.4	-1.5	5.2
COc1ccccc1OCCCCn1ncc2ccc(OC)c(OC)c2c1=O	/	6.2	/	2.6	/	/	/	/
CC(C)(C)c1ccc(/C=N/Nc2nncn2N)cc1	/	51.0*	/	-2.9	/	/	-18.3	-1.2
COc1cnn(-c2ccccc2)c(=O)c1SCc1ccc(Cl)cc1Cl	18.1	36.1*	30.7	-2.1	0.1	-3.0	-29.6	-4.5
Cn1ncc(Br)c1NC(=O)Nc1ccc(Cl)cc1	/	-1.1	/	-1.5	/	/	/	/
COC(=O)C1=C(C(C)=O)C(c2ccc(C)cc2)n2nnnc2N1 (stereo unspecified)	-1.8	51.9*	2.2	4.6	0.6	12.1	-32.6	1.7
NS(=O)(=O)c1ccc(NC(=O)CSc2nc3c(c(=O)[nH]2)CCCC3)cc1	/	1.3	/	1.2	/	/	/	/
COc1ccc(CNC(=O)c2[nH]c(C)c(C(C)=O)c2C)cc1	/	1.1	/	-2.0	/	/	/	/
CCc1noc(C)c1C(=O)N1CCCC(N2CCN(c3cccc(Cl)c3)CC2)C1 (stereo unspecified)	/	-7.5	/	0.4	/	/	/	/
O=C(O)c1cccc(-c2ccc(/C=N/Nc3ccc([N+](=O)[O-])cc3)o2)c1	-59.4	17.6	-144.2	-94.2	11.2	12.0	/	/
Nc1nc(N)c(N=Nc2ccc(Cl)cc2)c(=O)[nH]1	2.0	1.7	-3.2	-2.8	-2.9	-0.1	/	/
COC(=O)c1cc(S(=O)(=O)N2CCN(c3ccc(C(C)=O)cc3)CC2)cn1C	/	-8.5	/	0.5	/	/	/	/
Cc1ccc(S(=O)(=O)N2Cc3ccccc3CC2C(=O)Nn2cnnc2)cc1 (stereo unspecified)	-1.5	41.0*	-2.5	-0.5	0.2	4.7	36.2*	-2.9
O=C(CC1CCCC1)Nc1ccc2c(c1)CCC2	-3.8	46.1*	-2.2	-4.0	0.9	-22.8	-29.6	-5.2
CCCCn1c(-c2sccc2C)n[nH]c1=S	-0.1	32.0*	6.5	-6.3	16.0	-7.5	0.9	4.9
O=C(Nc1ccc2c(c1)OCO2)Nc1ccc2c(c1)OCO2	9.5	7.5	-3.4	?	18.0	-4.6	/	/
